Data on five compounds can be found in ChEMBL document CHEMBL4321838, “Drug Design Targeting T-Cell Factor-Driven Epithelial-Mesenchymal Transition as a Therapeutic Strategy for Colorectal Cancer” (J Med Chem, 2019).

The test system of data set [1] is SW-620. Description: Antiinvasive activity in human SW620 organoids transduced with NucLight-Red virus assessed as inhibition of cell invasion at 10 uM incubated for 72 hrs and measured after 72 hrs by matrigel based fluorescence analysis. The format is functional. The gist of the method:
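NucLight-Red-labelled SW620 organoids treated 72 h at 10 μM in 0.1% DMSO, then dissociated. 5,000 live cells per well seeded in 50% Matrigel in the upper chamber of a migration plate, 0.5% FBS above and 20% FBS below. Invading cells tracked by bottom-side fluorescence over days, six replicates per condition.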

Data set [2] concerns the target T1, DNA topoisomerase 2-alpha (Homo sapiens, UniProt P11388). Description: Inhibition of topoisomerase 2alpha in human SW620 organoids transfected with EcadPro-RFP reporter assessed as reversion of epithelial-mesenchymal transition by measuring increase in E-cadherin expression at 10 uM after 72 hrs by Hoechst 33342 staining based mCherryRFP reporter gene assay. The gist of the method:
(§1)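 SW620 cells stably carrying VimPro-GFP or EcadPro-mCherry (puromycin selected) grown as organoids and dosed 72 h. Stained with 16 μM Hoechst 33342 for 1 h and imaged as 15 z-layers, 26.5 μm apart. Nuclei segmented and GFP- or mCherry-positive cells counted above background thresholds. Percent positive cells normalised to DMSO.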

Data set [3] has as its target T1, DNA topoisomerase 2-alpha. Briefly: Inhibition of human topoisomerase 2alpha mediated decatenation using kDNA as susbtrate preincubated for 20 mins followed by substrate and ATP addition and measured after 1 hr by ethidium bromide staining based gel electrophoresis method. The gist of the method:
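IC50 from decatenation gels: TOP2A at 4 U per reaction, compound as 2-fold serial dilutions from 58.6 nM to 30 μM, 20 min preincubation. Then 2 mM ATP plus 35 ng kDNA for 1 h at 37 °C. Gels were 0.8% agarose with ethidium bromide, with decatenated and catenated DNA marker lanes.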

The nature of data set [4]: Metabolic stability in CD-1 mouse inactive microsomes incubated for 1 hr by LC-MS/MS analysis. The format is ADME, Microsome.
Data set [5] deals with T1, DNA topoisomerase 2-alpha. Briefly: Inhibition of topoisomerase 2alpha dependent TCF transcription in human SW620 organoids transduced with TOPflash luminescent reporter after 72 hrs by luciferase based TOPFlash reporter gene assay. The gist of the method: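 SW620 cells stably carrying pCDH-TOPflash-luc grown as organoids: 5,000 cells per U-bottom well in phenol red-free RPMI with 5% FBS and 2% Matrigel, 72 h. Inhibitor then applied 72 h. One-Glo luciferase and CellTiter-Glo 3D added 1:1. Luciferase signal normalised to viability, then to DMSO controls.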

The nature of data set [6]: Drug metabolism in CD-1 mouse active microsomes assessed as CYP450-mediated oxidative phase 1 metabolite formation by LC-MS/MS analysis.
A short description of data set [7]: Drug metabolism in CD-1 mouse active microsomes assessed as CYP450-mediated oxidative phase 1 metabolite formation measured within 30 mins by LC-MS/MS analysis. The format is ADME. The note with it: 0.5 h.
Data set [8] addresses T1, DNA topoisomerase 2-alpha. Briefly: Inhibition of human topoisomerase 2alpha mediated decatenation at 30 uM using kDNA as susbtrate preincubated for 20 mins followed by substrate and ATP addition and measured after 1 hr by ethidium bromide staining based gel electrophoresis method relative to control. A digest of the protocol: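 Human TOP2A (3 U) preincubated 20 min at 37 °C with compound at 30 μM in 1.2% DMSO. Reaction started with 2 mM ATP and 35 ng kDNA and run 1 h at 37 °C. Products resolved on 0.8% agarose in TBE with 0.2 μg/mL ethidium bromide; decatenated bands compared with vehicle.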

Data set [9] has as its system SW-620. Description: Cytotoxicity against human SW620 organoids assessed as cell death with loss of membrane integrity after 72 hrs by CellTox Green assay. The format is functional, cell-based. As to conditions: SW-620, 72 h. A digest of the protocol:
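SW620 tumor organoids exposed 72 h to inhibitor over 0–40 μM together with CellTox Green Express (0.5X). Whole-well mean fluorescence imaged (ex 488, em 500–550 nm). Normalised to lysis buffer as 0% viability and 0.4% DMSO as 100% viability.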

Data set [10] addresses T1, DNA topoisomerase 2-alpha. Briefly: Inhibition of topoisomerase 2alpha dependent TCF transcription in human SW620 organoids transduced with TOPflash luminescent reporter at 10 uM after 72 hrs by luciferase based TOPFlash reporter gene assay.
In data set [11] the target is T1, DNA topoisomerase 2-alpha. Description: Inhibition of topoisomerase 2alpha in human SW620 organoids transfected with VimPro-GFP reporter assessed as reversion of epithelial-mesenchymal transition by measuring reduction in vimentin expression at 10 uM after 72 hrs by Hoechst 33342 staining based GFP reporter gene assay. The gist of the method: as §1
The subject of data set [12] is SW-620. Briefly: Anticlonogenic activity against human SW620 cells assessed as loss of cancer stem cell stemness by measuring inhibition of colony formation at 10 uM incubated for 24 hrs followed by replating and measured after 7 days by clonogenic assay. The format is functional, cell-based.
Data set [13] in a line: Drug metabolism in CD-1 mouse active microsomes assessed as metabolite formation at rate of biphasic kinetics by LC-MS/MS analysis. The format is ADME, Microsome.
Data set [14] can be described thus: Drug metabolism in CD-1 mouse active microsomes assessed as metabolite formation at rate of first-order kinetics by LC-MS/MS analysis. The format is ADME, Microsome.
Data set [15] addresses T1, DNA topoisomerase 2-alpha. Description: Poison activity at topoisomerase 2alpha in human SW620 cells assessed as induction of DNA double stranded break by measuring gamma H2AX phosphorylation up to 40 uM after 6 hrs by Hoechst-33342 staining based immunofluorescence assay. The format is cell-based. The gist of the method:
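SW620 monolayers, 20,000 cells per well, treated with compound for 6 or 24 h. Fixed in 4% paraformaldehyde, then permeabilised and blocked. Stained with γ-H2AX antibody overnight at 4 °C, FITC secondary antibody, and Hoechst 33342, then imaged at 20x.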

The nature of data set [16]: Tmax in CD-1 mouse at 50 mg/kg, ip by LC-MS/MS analysis. The format is ADME, organism-based. As to conditions: in vivo. The gist of the method: (§2)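 Female CD-1 mice, single IP injection at 50 mg/kg in 100% DMSO. Sampling from 0.25 to 24 h, three mice per time point (21 per compound). Heparinised blood was spun to plasma, mixed 1:1 with acidified acetonitrile (0.1% formic acid or 0.1% TFA depending on compound), centrifuged, then measured by LC-MS/MS.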

The nature of data set [17]: Cmax in CD-1 mouse at 50 mg/kg, ip by LC-MS/MS analysis. The format is ADME, organism-based. Details: dose 50 mg/kg, route intraperitoneal. The note with it: in vivo. The gist of the method: as §2
Data set [18] has as its system SW-620. Briefly: Cytotoxicity against human SW620 organoids assessed as growth inhibition at 10 uM after 72 hrs by brightfield imaging of organoid volume.
Data set [19] concerns SW-620. Briefly: Induction of apoptosis in human SW620 organoids assessed as increase in cleaved caspase 3/7 level at 40 uM after 72 hrs by caspase-glo 3/7 luminescence assay relative to control. The format is functional. A digest of the protocol:
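SW620 cells, 2,000 per well in 384-well ultra-low attachment plates with 2% Matrigel, grown 72 h into organoids, then dosed 72 h. Caspase-Glo 3/7 reagent added 1:1 and shaken 30 min; luminescence read. Staurosporine served as positive control and 0.4% DMSO as negative control.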

Data set [20] is described as follows: Aqueous solubility of compound in PBS at 1 mg after 18 hrs by UV based analysis. The format is physicochemical. The gist of the method:
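Undissolved material removed by centrifugation at 5,000g for 45 min. UV absorption compared with a fully saturated 1-propanol solution; solubility derived by linear regression.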

Data set [21] can be described thus: Clearance in CD-1 mouse at 50 mg/kg, ip by LC-MS/MS analysis. The note with it: in vivo. The format is ADME, organism-based. A digest of the protocol:
as §2

Data set [22] can be described thus: AUC(0 to t) in CD-1 mouse at 50 mg/kg, ip by LC-MS/MS analysis. As to conditions: in vivo. The format is ADME, organism-based. The gist of the method:
as §2

The test system of data set [23] is SW-620. Briefly: Induction of early stage cell death in human SW620 organoids transfected with EcadPro-RFP reporter assessed as loss of RFP reporter activity at 40 uM at after 72 hrs by Hoechst 33342 staining based mCherryRFP reporter gene assay. The note with it: sw-620, 72 h.
The subject of another data set is Mus musculus. Description: Apparent volume of drug distribution in CD-1 mouse at 50 mg/kg, ip by LC-MS/MS analysis. The format is ADME, organism-based. As to conditions: in vivo. The gist of the method:
as §2

Data set [24] in a line: Half life of terminal disposition phase in CD-1 mouse at 50 mg/kg, ip by LC-MS/MS analysis. The format is ADME, organism-based. The note with it: in vivo, read-out: t1/2lambda (converted). A digest of the protocol: as §2
Data set [25] deals with T1, DNA topoisomerase 2-alpha. Description: Inhibition of topoisomerase 2alpha in human SW620 organoids transfected with EcadPro-RFP reporter assessed as reversion of epithelial-mesenchymal transition by measuring increase in E-cadherin expression up to 40 uM after 72 hrs by Hoechst 33342 staining based mCherryRFP reporter gene assay. The gist of the method: as §1
The nature of data set [26]: Half life in CD-1 mouse microsomes measured up to 1 hr by LC-MS analysis. The format is ADME, Microsome. The gist of the method:
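Female CD-1 mouse liver microsomes (0.5 mg/mL), substrate 1 μg/mL and 1.5 mM NADPH in 0.1 M phosphate buffer pH 7.4 at 37 °C. Samples taken from 0 to 60 min and quenched with an equal volume of acetonitrile. Parent compound remaining measured by LC-MS/MS without internal standard.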

Data set [27] has as its target T1, DNA topoisomerase 2-alpha. Briefly: Inhibition of topoisomerase 2alpha in human SW620 organoids transfected with VimPro-GFP reporter assessed as reversion of epithelial-mesenchymal transition by measuring reduction in vimentin expression up to 40 uM after 72 hrs by Hoechst 33342 staining based GFP reporter gene assay. A digest of the protocol:
as §1

In brackets after ≈: the same amount, converted by molar mass. Activity calls are given as the source filed them.

T1 sequence (P11388 whole entry): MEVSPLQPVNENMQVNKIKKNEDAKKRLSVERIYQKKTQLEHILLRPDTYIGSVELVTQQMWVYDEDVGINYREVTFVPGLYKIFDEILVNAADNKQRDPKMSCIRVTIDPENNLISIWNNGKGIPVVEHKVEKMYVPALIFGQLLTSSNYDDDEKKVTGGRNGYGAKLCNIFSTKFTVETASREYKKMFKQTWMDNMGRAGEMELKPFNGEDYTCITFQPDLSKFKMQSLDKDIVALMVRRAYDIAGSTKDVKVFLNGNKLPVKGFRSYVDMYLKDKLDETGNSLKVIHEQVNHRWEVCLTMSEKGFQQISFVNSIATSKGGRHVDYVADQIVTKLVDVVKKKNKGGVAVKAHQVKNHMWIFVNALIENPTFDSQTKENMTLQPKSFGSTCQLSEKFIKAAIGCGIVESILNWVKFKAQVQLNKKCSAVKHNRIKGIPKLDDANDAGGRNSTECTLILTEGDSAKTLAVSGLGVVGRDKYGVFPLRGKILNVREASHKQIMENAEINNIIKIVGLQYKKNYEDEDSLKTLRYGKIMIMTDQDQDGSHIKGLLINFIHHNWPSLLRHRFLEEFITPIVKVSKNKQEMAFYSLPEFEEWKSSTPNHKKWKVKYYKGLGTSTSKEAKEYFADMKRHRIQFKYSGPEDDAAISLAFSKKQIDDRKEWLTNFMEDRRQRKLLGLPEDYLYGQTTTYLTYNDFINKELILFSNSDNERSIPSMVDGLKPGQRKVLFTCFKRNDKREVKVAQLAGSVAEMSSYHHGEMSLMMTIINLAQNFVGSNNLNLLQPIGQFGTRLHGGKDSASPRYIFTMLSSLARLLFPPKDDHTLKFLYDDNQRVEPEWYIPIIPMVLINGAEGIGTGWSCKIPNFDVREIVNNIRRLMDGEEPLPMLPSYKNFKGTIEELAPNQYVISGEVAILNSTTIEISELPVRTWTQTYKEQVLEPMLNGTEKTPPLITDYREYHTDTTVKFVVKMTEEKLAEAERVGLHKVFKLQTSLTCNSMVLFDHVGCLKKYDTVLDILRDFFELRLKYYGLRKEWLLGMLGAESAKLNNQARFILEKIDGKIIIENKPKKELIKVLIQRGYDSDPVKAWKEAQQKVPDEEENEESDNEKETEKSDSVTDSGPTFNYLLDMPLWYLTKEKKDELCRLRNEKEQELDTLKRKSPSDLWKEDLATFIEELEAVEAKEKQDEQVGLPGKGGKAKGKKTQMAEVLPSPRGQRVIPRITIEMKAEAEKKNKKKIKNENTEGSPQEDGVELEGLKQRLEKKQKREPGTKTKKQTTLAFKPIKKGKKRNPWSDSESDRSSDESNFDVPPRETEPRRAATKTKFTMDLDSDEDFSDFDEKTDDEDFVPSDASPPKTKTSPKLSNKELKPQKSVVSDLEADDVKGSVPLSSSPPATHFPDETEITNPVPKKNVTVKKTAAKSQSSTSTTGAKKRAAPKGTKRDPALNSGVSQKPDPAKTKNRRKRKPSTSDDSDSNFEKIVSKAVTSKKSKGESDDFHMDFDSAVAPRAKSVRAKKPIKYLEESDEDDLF

In the case of `COc1cc(NC(C)=O)c(O)c2nccc(-c3ccccc3NC(=O)c3ccccc3)c12`, the inhibition result (in the data set on SW-620 [1]; in data set [2]; in [10]; in data set [11]; in the data set with SW-620 [12]) was “Active” in each case. The IC50 in data set [3] came out at 1.2 µM; in data set [5], 2.4 µM. In addition, the Stability entry in data set [4] is listed as “Stable”. The Drug metabolism result in data set [6] is listed as “Metabolite_Notdetected”; in data set [7], “Metabolite_Detected”. The inhibition in [8] amounted to 100%. Moreover, the EC50 in the data set with SW-620 [9] is over 30 µM.

Turning to `CC(=O)Nc1ccc2c(-c3ccsc3)ccnc2c1O`, in [4], the Stability entry is given as “Stable”. Further, the Drug metabolism result in [6] was “Metabolite_Notdetected”; in data set [7], “Metabolite_Detected”; in [13] it was “Metabolite_Detected”; in data set [14] it was “Metabolite_Notdetected”. The inhibition in data set [8] turned out to be 92%.

Regarding `Cn1ccc2c(c1=O)C(=O)c1nccc3c1c-2nc1ccccc13` [NEOAMPHIMIDINE], the Activity entry in [15] is listed as “Not Active”.

Consider `CC(=O)Nc1ccc2c(-c3ccccc3)ccnc2c1O`, for which the Stability entry in [4] was “Stable”. Also, the figures for the Drug metabolism entry in [13] and in data set [14] were “Metabolite_Detected” and “Metabolite_Notdetected”, respectively. The compound also came in with an inhibition in data set [8] of 25%.

Consider `CC(=O)Nc1ccc2c(-c3cc(F)ccc3O)ccnc2c1O`, for which the time to peak (Tmax) in data set [16] was 15 min. This compound displayed a Cmax in data set [17] of 19 µg/mL. For the same compound, the inhibition result (with SW-620 [1]; in [2]; in [10]; in data set [11]; in data set [25]; in data set [27]) was “Active” each time. In addition, the inhibition result with SW-620 [12] is “Active”. Also, the “growth inhibition (GI)” value with SW-620 [18] was “Active”. Besides, the result with SW-620 [19] was Active. For the same compound, the Stability result in [4] is recorded as “Stable”. Besides, 2.4 µM corresponded to half-maximal inhibition in data set [5] (IC50). For the same compound, in data set [20], the solubility (thermodynamic) at 18 h stood at 0.45 mg/mL (≈ 1440 µM). The Drug metabolism entry in data set [6] is reported as “Metabolite_Notdetected”; in data set [7] it was “Metabolite_Detected”. This compound also gave an apparent clearance CL/F in [21] of 3.87 L/h/kg. Further, the area under the curve AUC(0-t) in data set [22] is 12.5 µg·h/mL. Further, the inhibition in [8] turned out to be 99%. The results for the Activity result (in [15]; in the data set on SW-620 [23]) were “Not Active” and “Active”, respectively. Also, the EC50 with SW-620 [9] is over 30 µM. Further, the Vz in the data set with Mus musculus was found to be 10.9 L/kg. Further, the half-life in [24] is 118 min. In data set [26], the t1/2 came out at 6.72 min.
